The values that follow come from ChEMBL document CHEMBL3588768, “Synthesis and bioactivity of tripolinolate A from Tripolium vulgare and its analogs” (Bioorg Med Chem Lett, 2015).

For assay [1], the system named is Escherichia coli. The experiment in a line: Antimicrobial activity against Escherichia coli after 5 to 12 hrs by micro broth dilution assay. Type of assay: functional, organism-based.
The subject of assay [2] is Staphylococcus aureus. The experiment in a line: Antimicrobial activity against Staphylococcus aureus after 5 to 12 hrs by micro broth dilution assay. Format: functional, organism-based.
Assay [3] deals with U-87 MG. In words: Antiproliferative activity against human U87MG cells after 72 hrs by sulforhodamine B assay. Type of assay: functional, cell-based, U-87MG ATCC. In short, it runs like this: (§1)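 Sulforhodamine B assay on glioma (U251, U87-MG) and colorectal (HCT-15, SW620) cancer cells. Cells were exposed to a range of compound concentrations for 72 h, then stained with SRB. IC50 values were derived from the dose–response. Doxorubicin served as positive control.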
For orientation: In SRB staining, fixed cells bind dye roughly in proportion to their protein.

Assay [4] concerns HCT-15. The experiment in a line: Antiproliferative activity against human HCT15 cells after 72 hrs by sulforhodamine B assay. To be noted: HCT-15, 72 h. Format: functional, cell-based. The method in brief:
as §1

The subject of assay [5] is SW-620. In words: Antiproliferative activity against human SW620 cells after 72 hrs by sulforhodamine B assay. Type of assay: functional, cell-based. To be noted: SW-620, 72 h. In short, it runs like this: as §1
In assay [6] the test system is U-251. In words: Antiproliferative activity against human U251 cells after 72 hrs by sulforhodamine B assay. To be noted: U-251, 72 h. Format: functional, cell-based. The method in brief:
as §1

As usually defined, the IC50 is the concentration needed to halve the response being measured.

Activity calls are given as the source filed them. The rule behind the calls is not given here.

Turning to `CC(C)[C@@H](C)/C=C/[C@@H](C)[C@H]1CCC2=C3C=CC4=CC(=O)CC[C@]4(C)[C@H]3CC[C@@]21C`, the inhibition entry in assay [1] and in assay [2] was “inactive” in each case.
For the compound `O=C(/C=C/c1ccc(O)c(O)c1)O[C@H]1[C@H](O)C[C@](O)(C(=O)O)C[C@H]1OC(=O)/C=C/c1ccc(O)c(O)c1`, the inhibition entry in assay [1] and in assay [2] was “inactive” each time.
With `CCCC(=O)OC/C=C/c1ccc(OC(C)=O)c(OC)c1`, the half-inhibitory concentration (IC50) in assay [3] was 18.5 µM; in assay [4] it was 22.8 µM; in assay [5] it was 10.2 µM; in assay [6], 33.3 µM. The inhibition entry in assay [1] and in assay [2] was “inactive” throughout.
As for `CCCC(=O)Oc1ccc(/C=C/COC(C)=O)cc1OC`, the IC50 stood at 10.5 µM in assay [3], 17.1 µM in assay [4], 7.59 µM in assay [5] and 45.7 µM in assay [6]. In addition, the inhibition result in assay [1] and in assay [2] was “inactive” each time.
For the compound `COc1cc(/C=C/COC(C)=O)ccc1OC(=O)C(C)C`, the inhibition result in assay [1] and in assay [2] was “inactive” each time.
Consider `CC1=C(C)C(=O)C(CC[C@](C)(O)CCC[C@H](C)CCC[C@H](C)CCCC(C)C)=C(C)C1=O`, for which the inhibition result in assay [1] and in assay [2] was “inactive” in each case.
For `CCC(=O)OC/C=C/c1ccc(OC(=O)CC)c(OC)c1`, the half-inhibitory concentration (IC50) was 28.8 µM in assay [3], 29.6 µM in assay [4], 47.4 µM in assay [5] and 52.6 µM in assay [6]. Further, the inhibition entry in assay [1] and in assay [2] was “inactive” throughout.
With `CCCCCC(=O)OC/C=C/c1ccc(OC(=O)CCCCC)c(OC)c1`, the inhibition result in assay [1] and in assay [2] was “inactive” throughout.
Regarding `COc1cc(/C=C/COC(=O)CC(C)C)ccc1OC(=O)CC(C)C`, the inhibition entry in assay [1] and in assay [2] was “inactive” throughout.
As for `CC(C)[C@H](C)/C=C/[C@@H](C)[C@H]1CCC2=C3C=CC4=CC(=O)CC[C@]4(C)[C@H]3CC[C@@]21C`, the inhibition entry in assay [1] and in assay [2] was “inactive” in each case.
As to `CCCCCCC(=O)OC/C=C/c1ccc(OC(=O)CCCCCC)c(OC)c1`, the inhibition entry in assay [1] and in assay [2] was “inactive” throughout.
Turning to `CCC(=O)Oc1ccc(/C=C/COC(C)=O)cc1OC`, the inhibition result in assay [1] and in assay [2] was “inactive” in each case.
As for `CCCCCCCCCCCCCCCCCCCCOC(=O)/C=C/c1ccc(O)c(OC)c1`, the IC50 is 5.24 µM in assay [3], 15.1 µM in assay [4], 5.25 µM in assay [5] and 26.8 µM in assay [6]. Further, the inhibition entry in assay [1] and in assay [2] was “inactive” each time.
`O=C(/C=C/c1ccc(O)c(O)c1)O[C@@H]1[C@H](O)C[C@@](O)(C(=O)O)C[C@H]1OC(=O)/C=C/c1ccc(O)c(O)c1`: the inhibition result in assay [1] and in assay [2] was “inactive” each time.
For `CCCCCCCCCCCCCCCCCCCCOC(=O)/C=C/c1ccc(O)cc1`, the inhibition result in assay [1] and in assay [2] was “inactive” each time.
With `CCCC(=O)OC/C=C/c1ccc(OC(=O)CCC)c(OC)c1`, the half-inhibitory concentration (IC50) is 17.3 µM in assay [3], 28.8 µM in assay [4], 7.85 µM in assay [5] and above 50 µM in assay [6]. Also, the inhibition result in assay [1] and in assay [2] was “inactive” throughout.
In the case of `COc1cc(/C=C/COC(=O)C(C)C)ccc1OC(=O)C(C)C`, the IC50 in assay [3] is 29.4 µM; in assay [4], 34.6 µM; in assay [5], 35.5 µM; in assay [6], above 50 µM. Also, the inhibition result in assay [1] and in assay [2] was “inactive” throughout.
On to `CCCC(=O)Oc1ccc(/C=C/COC(=O)CC(C)C)cc1OC`, for which the inhibition result in assay [1] and in assay [2] was “inactive” each time.
For `CC[C@H](C)C(=O)OC/C=C/c1ccc(OC(=O)[C@@H](C)CC)c(OC)c1`, the inhibition result in assay [1] and in assay [2] was “inactive” each time.
Consider `CCCC(=O)OC/C=C/c1ccc(OC(=O)CC(C)C)c(OC)c1`, for which the inhibition entry in assay [1] and in assay [2] was “inactive” throughout.
As for `C/C(=C\CO)CCC[C@H](C)CCC[C@H](C)CCCC(C)C` [TRANS-PHYTOL], the IC50 is 8.02 µM in assay [3], 22.5 µM in assay [4], 5.85 µM in assay [5] and 27.8 µM in assay [6]. The inhibition result in assay [1] and in assay [2] was “inactive” throughout.
For `COc1cc(/C=C/CO)ccc1O`, the inhibition result in assay [1] and in assay [2] was “inactive” each time.
In the case of `CCC(=O)OC/C=C/c1ccc(OC(C)=O)c(OC)c1`, the inhibition result in assay [1] and in assay [2] was “inactive” each time.
With `COc1cc(/C=C/COC(=O)C(C)C)ccc1OC(C)=O`, the inhibition result in assay [1] and in assay [2] was “inactive” each time.
For the compound `CCCC(=O)c1c(O)cc(O)cc1O[C@@H]1O[C@H](CO)[C@@H](O)[C@H](O)[C@H]1O`, the IC50 in assay [3] was determined as 3.89 µM; in assay [4], 1.91 µM; in assay [5], 0.41 µM; in assay [6], 19.7 µM. Besides, the inhibition result in assay [1] and in assay [2] was “inactive” throughout.
As for `CCCCCCCC(=O)OC/C=C/c1ccc(OC(=O)CCCCCCC)c(OC)c1`, the inhibition result in assay [1] and in assay [2] was “inactive” throughout.
Turning to `CCCCC(=O)OC/C=C/c1ccc(OC(=O)CCCC)c(OC)c1`, the inhibition result in assay [1] and in assay [2] was “inactive” each time.
As for `CC[C@H](C)C(=O)OC/C=C/c1ccc(OC(C)=O)c(OC)c1`, the half-inhibitory concentration (IC50) in assay [3] was 15 µM; in assay [4], 34.1 µM; in assay [5], 21.9 µM; in assay [6], 28.1 µM. In addition, the inhibition entry in assay [1] and in assay [2] was “inactive” in each case.
`O=C(/C=C/c1ccc(O)c(O)c1)O[C@@H]1C[C@](O)(C(=O)O)C[C@@H](OC(=O)/C=C/c2ccc(O)c(O)c2)[C@H]1O`: the inhibition result in assay [1] and in assay [2] was “inactive” each time.
Regarding `COC(=O)/C=C/c1ccc(O)c(OC)c1`, the inhibition result in assay [1] and in assay [2] was “inactive” throughout.
Take `O=c1c(O[C@@H]2O[C@H](CO)[C@@H](O)[C@H](O)[C@H]2O)c(-c2ccc(O)cc2)oc2cc(O)cc(O)c12` [ASTRAGALIN]: the IC50 in assay [3] was 3.12 µM; in assay [4], 23.5 µM; in assay [5], 4.6 µM; in assay [6] it was 37.6 µM. Moreover, the inhibition result in assay [1] and in assay [2] was “inactive” throughout.
In the case of `COc1cc(/C=C/C(=O)O)ccc1O`, the inhibition result in assay [1] and in assay [2] was “inactive” each time.
